Test results published in ChEMBL document CHEMBL2413055, “Synthesis of substituted diphenyl sulfones and their structure-activity relationship with the antagonism of 5-НТ6 receptors” (Bioorg Med Chem, 2013).

Experiments:
[1] = target: T1, 5-hydroxytryptamine receptor 6 (Homo sapiens, UniProt P50406); assay: Antagonist activity at recombinant human 5-HT6 receptor expressed in HEK293 cells assessed as 5-HT-induced intracellular cAMP production after 30 mins; type: functional, cell-based
In short: (§1)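 Human 5-HT6R in HEK cells under a tetracycline-inducible T-REx promoter, induced with 1 µg/mL tetracycline the day before. Cells in HBSS/5 mM HEPES pH 7.4, 0.05% BSA and IBMX, about 4000 per well. IC50 from 4-parameter fit, in duplicate. Ki by Cheng-Prusoff using 5-HT EC50 measured alongside.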

[2] = target: T1, 5-hydroxytryptamine receptor 6; assay: Antagonist activity at 5-HT6 receptor (unknown origin); in short: as §1
[3] = target: T1, 5-hydroxytryptamine receptor 6; assay: Displacement of [3H]-lysergic acid diethylamide from human 5-HT6 receptor expressed in HEK293 cell membranes after 3.5 hrs
[4] = target: T1, 5-hydroxytryptamine receptor 6; assay: Partial agonist activity at recombinant human 5-HT6 receptor expressed in HEK293 cells assessed as induction of intracellular cAMP production after 30 mins; type: functional, cell-based

T1 sequence (P50406 whole entry): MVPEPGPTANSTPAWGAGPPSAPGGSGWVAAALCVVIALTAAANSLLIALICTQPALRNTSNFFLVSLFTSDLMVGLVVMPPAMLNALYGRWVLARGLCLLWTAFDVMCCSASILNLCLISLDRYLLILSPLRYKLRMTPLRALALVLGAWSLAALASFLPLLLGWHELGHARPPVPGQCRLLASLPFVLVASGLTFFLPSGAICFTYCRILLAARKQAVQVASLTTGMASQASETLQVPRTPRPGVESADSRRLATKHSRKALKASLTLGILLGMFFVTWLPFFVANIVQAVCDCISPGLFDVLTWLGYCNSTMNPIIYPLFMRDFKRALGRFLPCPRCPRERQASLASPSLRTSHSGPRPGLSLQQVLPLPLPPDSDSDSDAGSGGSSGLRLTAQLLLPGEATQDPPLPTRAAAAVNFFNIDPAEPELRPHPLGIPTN

| Structure (SMILES) | Ki [1] [µM] | other results |
| --- | --- | --- |
| Nc1cc(N2CCNCC2)ccc1S(=O)(=O)c1ccccc1 | 0.00165 |  |
| CC(=O)Nc1cc(N2CCNCC2)ccc1S(=O)(=O)c1ccccc1 | 0.0083 |  |
| COc1ccccc1S(=O)(=O)c1ccccc1 | 0.866 |  |
| Nc1ccccc1S(=O)(=O)c1ccccc1 | 0.491 |  |
| O=S(=O)(c1ccccc1)c1ccc(N2CCNCC2)cc1 | 0.0108 |  |
| O=S(=O)(c1ccccc1)c1ccccc1 [(PHENYLSULFONYL)BENZENE] | 1.6 |  |
| CNc1ccccc1S(=O)(=O)c1ccccc1 | 0.0243 |  |
| Nc1ccc(S(=O)(=O)c2ccc(N)c(N)c2)cc1 | 0.564 |  |
| Nc1ccc(S(=O)(=O)c2ccc(N)cc2)cc1 [DAPSONE] | 0.183 |  |
| CNc1cc(-c2cccnc2)ccc1S(=O)(=O)c1ccccc1 | 0.0483 |  |
| CCNc1cc(N2CCNCC2)ccc1S(=O)(=O)c1ccccc1 |  | IC50 [2]: 0.0027 µM |
| Cc1cc(N2CCNCC2)c2c(c1)N(S(=O)(=O)c1ccccc1Cl)CCO2 |  | Ki [3]: 0.0002 µM |
| CN(C)c1cc(N2CCNCC2)ccc1S(=O)(=O)c1ccccc1 | 0.0301 | Activity [4]: 17% |
| CN(C)c1ccccc1S(=O)(=O)c1ccccc1 | 2.04 |  |
| CNc1cc(-c2ccccc2)ccc1S(=O)(=O)c1ccccc1 | 0.153 |  |
